Results on one compound are retold here after ChEMBL document CHEMBL1828498, “Identification and characterization of a novel integrin-linked kinase inhibitor” (J Med Chem, 2011).

What is called IC50 is the midpoint of a concentration-inhibition curve.

Each structure is given as a SMILES string. Active and inactive are the calls of the source. The calls are words filed in the database; no cut-off is given here.

Series [1] deals with Mus musculus. The experiment in a line: Inhibition of phosphorylation of Thr-308-Akt in human PC3 cells xenografted nude mouse tumor lysate at 25 mg/kg, po administered for 35 days by Western blot analysis. Particulars: Neoplasm, PC-3. It is filed as functional, organism-based. The arrangement: dose 25 mg/kg. The essentials:
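Tumors harvested at terminal sacrifice after 35 days of daily oral dosing, snap-frozen and stored at -80°C; lysates immunoblotted, three representative tumors per group.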
A general note: Xenograft models place foreign cells or tissue in a host animal.

The subject of series [2] is PC-3. Put plainly: Reduction in YB-1 concentration in human PC3 cells after 24 hrs by Western blot analysis. The series is classed as functional, cell-based. The essentials: (§1)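 PC-3 versus stable PC-3/CA-ILK, or SKBR3 versus transient SKBR3/CA-ILK (electroporation, used 48 h after), treated 24 h in 5% FBS medium; immunoblotting with ECL; representative of three experiments.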
A general note: A western blot detects proteins with antibodies after separation by electrophoresis.

Series [3] relates to PC-3. The experiment in a line: Reduction in EGFR concentration in human PC3 cells after 24 hrs by Western blot analysis. It is filed as functional, cell-based. The essentials:
as §1

The target of series [4] is Cyclin-dependent kinase 1/cyclin B1 (Homo sapiens) (UniProt P06493+P14635). The experiment in a line: Inhibition of CDK1/cyclin B at 5 uM assessed as remaining activity. The series is classed as protein-complex assay. The procedure, abridged:
(§2)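 Panel of 20 recombinant kinases, profiled by a commercial vendor.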

Series [5] addresses Proto-oncogene tyrosine-protein kinase Src (Homo sapiens) (UniProt P12931). Put plainly: Inhibition of cSRC at 5 uM assessed as remaining activity.
Series [6] concerns the target T1, Scaffold protein ILK (Homo sapiens) (UniProt Q13418).
T1 sequence (whole entry): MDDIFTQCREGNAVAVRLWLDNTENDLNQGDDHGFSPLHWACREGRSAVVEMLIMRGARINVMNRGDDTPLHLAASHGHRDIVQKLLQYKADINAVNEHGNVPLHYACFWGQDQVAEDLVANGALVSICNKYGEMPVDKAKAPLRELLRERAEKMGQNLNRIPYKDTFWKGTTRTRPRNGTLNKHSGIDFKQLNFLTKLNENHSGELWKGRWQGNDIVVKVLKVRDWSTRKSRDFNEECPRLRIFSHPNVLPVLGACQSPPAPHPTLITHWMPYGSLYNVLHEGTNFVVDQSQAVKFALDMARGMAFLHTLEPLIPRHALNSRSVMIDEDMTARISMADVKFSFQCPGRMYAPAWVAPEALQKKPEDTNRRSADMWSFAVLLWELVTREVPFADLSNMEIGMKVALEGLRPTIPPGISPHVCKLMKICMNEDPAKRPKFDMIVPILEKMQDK
Put plainly: (§3) Inhibition of human ILK activity assessed myelin basic protein phosphorylation by radiometric kinase assay in the presence of [gamma 32P]ATP. The procedure, abridged: (§4)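 ILK immunoprecipitated from EGF-pretreated (100 ng/mL, 2 h) PC-3 lysates with protein A/G agarose; reaction in 25 μL with 5 μg MBP and 2.5 μCi [γ-32P]ATP, 30°C for 25 min; SDS-PAGE, autoradiography, densitometry versus DMSO control; mean ± SD, n = 3.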

The target of another series is Scaffold protein ILK (Homo sapiens, UniProt Q13418). The series is described as §3. The essentials:
as §4

The test system of another series is MCF7. Put plainly: Antiproliferative activity against human MCF7 cells assessed as suppression of cell viability by MTT assay. It is filed as functional, cell-based. The procedure, abridged:
(§5)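 Cancer lines seeded 5000/well and nonmalignant PrEC/MEC 8000/well in 10% FBS, 24 h before treatment. Compound exposure 24 h in 5% FBS medium, 0.1% final DMSO. MTT (0.25 mg/mL) for 1 h at 37°C, dye solubilized in DMSO, absorbance read at 570 nm. Mean ± SD, n = 6.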
(In general: Tetrazolium dyes change colour on reduction, which living cells bring about.)

The target of series [7] is Rapamycin-insensitive companion of mTOR (Homo sapiens) (UniProt Q6R327). The experiment in a line: Inhibition of mTORC2 in human PC3 cells assessed as PKCalpha phosphorylation by Western blot analysis. Particulars: PC-3. It is filed as cell-based. The procedure, abridged: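 Cells exposed 24 h in 5% FBS medium, final DMSO 0.1%; lysed in 1% SDS/10 mM EDTA/50 mM Tris pH 8.1, equal protein on SDS-PAGE, nitrocellulose, primary antibody 1:1000 at 4°C for 2 h, HRP secondary 1:5000, ECL detection; blots representative of three independent experiments.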
Sequence of Rapamycin-insensitive companion of mTOR (Homo sapiens) (Q6R327 whole entry): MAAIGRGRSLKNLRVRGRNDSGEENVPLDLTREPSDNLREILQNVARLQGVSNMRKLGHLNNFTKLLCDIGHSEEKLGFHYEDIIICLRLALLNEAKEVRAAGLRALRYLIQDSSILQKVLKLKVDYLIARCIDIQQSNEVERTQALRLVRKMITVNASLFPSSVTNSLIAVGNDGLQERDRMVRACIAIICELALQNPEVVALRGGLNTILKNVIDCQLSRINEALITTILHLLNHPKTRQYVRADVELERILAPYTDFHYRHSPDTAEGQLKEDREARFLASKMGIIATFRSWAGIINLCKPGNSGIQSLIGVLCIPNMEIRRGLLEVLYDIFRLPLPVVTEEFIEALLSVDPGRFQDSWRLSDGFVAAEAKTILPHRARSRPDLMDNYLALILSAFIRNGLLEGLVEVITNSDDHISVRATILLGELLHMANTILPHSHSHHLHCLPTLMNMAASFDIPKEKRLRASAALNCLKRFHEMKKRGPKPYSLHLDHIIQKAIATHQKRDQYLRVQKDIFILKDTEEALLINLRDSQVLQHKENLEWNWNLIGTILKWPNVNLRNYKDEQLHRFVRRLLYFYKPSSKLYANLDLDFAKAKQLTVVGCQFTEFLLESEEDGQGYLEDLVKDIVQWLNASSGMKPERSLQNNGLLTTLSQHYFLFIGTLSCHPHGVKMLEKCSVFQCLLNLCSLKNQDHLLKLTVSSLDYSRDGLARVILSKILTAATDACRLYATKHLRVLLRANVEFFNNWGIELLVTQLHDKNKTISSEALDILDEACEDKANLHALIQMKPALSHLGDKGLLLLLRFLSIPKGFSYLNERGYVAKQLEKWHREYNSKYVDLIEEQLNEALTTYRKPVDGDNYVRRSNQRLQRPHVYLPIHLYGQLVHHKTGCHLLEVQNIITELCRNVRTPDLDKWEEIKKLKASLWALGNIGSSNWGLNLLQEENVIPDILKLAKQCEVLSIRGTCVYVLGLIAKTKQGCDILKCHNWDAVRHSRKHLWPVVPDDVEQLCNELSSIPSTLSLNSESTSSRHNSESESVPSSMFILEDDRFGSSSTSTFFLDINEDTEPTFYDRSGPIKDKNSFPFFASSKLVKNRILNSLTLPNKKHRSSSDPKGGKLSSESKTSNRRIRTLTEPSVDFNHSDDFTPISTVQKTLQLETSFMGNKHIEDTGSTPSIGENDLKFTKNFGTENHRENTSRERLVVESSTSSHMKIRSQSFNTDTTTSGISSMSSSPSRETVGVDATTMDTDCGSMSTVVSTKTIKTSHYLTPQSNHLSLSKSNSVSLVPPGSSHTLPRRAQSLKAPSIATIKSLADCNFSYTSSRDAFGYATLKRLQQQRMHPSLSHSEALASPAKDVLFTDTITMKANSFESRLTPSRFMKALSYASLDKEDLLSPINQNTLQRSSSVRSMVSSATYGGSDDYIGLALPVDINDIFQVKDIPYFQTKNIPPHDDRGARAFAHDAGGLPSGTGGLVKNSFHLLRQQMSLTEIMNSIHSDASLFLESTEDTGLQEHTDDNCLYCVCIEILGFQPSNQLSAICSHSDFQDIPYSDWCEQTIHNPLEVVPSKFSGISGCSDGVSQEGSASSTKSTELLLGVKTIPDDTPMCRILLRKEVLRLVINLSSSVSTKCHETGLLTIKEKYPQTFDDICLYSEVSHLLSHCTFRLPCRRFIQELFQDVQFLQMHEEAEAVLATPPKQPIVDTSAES

Series [8] has as its target 3-phosphoinositide-dependent protein kinase 1 (Homo sapiens) (UniProt O15530). The experiment in a line: Inhibition of PDK1 at 5 uM assessed as remaining activity.
Series [9] has as its system PC-3. Put plainly: Induction of autophagy in human PC3 cells expressing Atg5 siRNA assessed as LC3-II conversion by Western blot analysis. The series is classed as functional, cell-based. The essentials: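 Transient Atg5 siRNA transfection of PC-3 by electroporation, cells used 48 h later, then treated. LC3-II conversion detected by immunoblot: SDS lysis, antibody 1:1000 at 4°C for 2 h, ECL. Representative of three independent experiments.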

Series [10] relates to PC-3. Put plainly: Antiproliferative activity against human PC3 cells expressing constitutively active ILK assessed as cell viability by MTT assay. The series is classed as functional, cell-based. The procedure, abridged:
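Stable PC-3 clones expressing GFP-CA-ILK (or GFP), made by electroporation, G418 250 μg/mL for one week and GFP sorting. Treated 24 h in 5% FBS medium. Viability by MTT, 0.25 mg/mL, 1 h at 37°C, A570. n = 6, mean ± SD.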

Series [11] relates to PC-3. The experiment in a line: Induction of apoptosis in human PC3 cells up to 2 uM after 48 hrs by flow cytometry. The series is classed as functional, cell-based.
In series [12] the target is T1, Scaffold protein ILK (Homo sapiens). Put plainly: Inhibition of ILK in human MDA-MB-231 cells assessed as decrease in MLC phosphorylation by Western blot analysis. It is filed as cell-based. The procedure, abridged:
(§6)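 PC-3 and MDA-MB-231 cells exposed 24 h in 5% FBS medium across a concentration series. Phospho-GSK3β (Ser9) and phospho-MLC (Thr18/Ser19) detected by immunoblot: SDS lysis, primary 1:1000 at 4°C for 2 h, HRP secondary, ECL. Representative of three experiments.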

The test system of series [13] is PC-3. Put plainly: Antiproliferative activity against human PC3 cells assessed as suppression of cell viability by MTT assay. It is filed as functional, cell-based. The essentials: as §5
The test system of series [14] is PC-3. Put plainly: Induction of apoptosis in human PC3 cells assessed as late apoptotic cells at 2 uM by annexin V/PI staining (reference value: 9.8%). The series is classed as functional.
Series [15] has as its system PC-3. Put plainly: Induction of apoptosis in human PC3 cells assessed as PARP cleavage by Western blot analysis. The series is classed as functional, cell-based. The essentials:
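PC-3 cells treated 24 h in 5% FBS medium. Lysed in 1% SDS/10 mM EDTA/50 mM Tris pH 8.1, equal protein on SDS-PAGE, primary antibody 1:1000 at 4°C for 2 h, HRP secondary, ECL detection. Read-outs PARP cleavage and LC3-II conversion; blots representative of three experiments.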

Series [16] deals with PC-3. Put plainly: Induction of apoptosis in human PC3 cells assessed as late apoptotic cells at 4 uM by annexin V/PI staining (reference value: 9.8%). The series is classed as functional.
Series [17] deals with T1, Scaffold protein ILK (Homo sapiens). Put plainly: Inhibition of ILK in human MDA-MB-231 cells assessed as decrease in GSK3-beta phosphorylation by Western blot analysis. The series is classed as cell-based. The essentials: as §6
Series [18] deals with Tyrosine-protein kinase JAK3 (Homo sapiens) (UniProt P52333). Put plainly: Inhibition of Jak3 at 5 uM assessed as remaining activity. The essentials: as §2
Sequence of Tyrosine-protein kinase JAK3 (Homo sapiens) (P52333 whole entry): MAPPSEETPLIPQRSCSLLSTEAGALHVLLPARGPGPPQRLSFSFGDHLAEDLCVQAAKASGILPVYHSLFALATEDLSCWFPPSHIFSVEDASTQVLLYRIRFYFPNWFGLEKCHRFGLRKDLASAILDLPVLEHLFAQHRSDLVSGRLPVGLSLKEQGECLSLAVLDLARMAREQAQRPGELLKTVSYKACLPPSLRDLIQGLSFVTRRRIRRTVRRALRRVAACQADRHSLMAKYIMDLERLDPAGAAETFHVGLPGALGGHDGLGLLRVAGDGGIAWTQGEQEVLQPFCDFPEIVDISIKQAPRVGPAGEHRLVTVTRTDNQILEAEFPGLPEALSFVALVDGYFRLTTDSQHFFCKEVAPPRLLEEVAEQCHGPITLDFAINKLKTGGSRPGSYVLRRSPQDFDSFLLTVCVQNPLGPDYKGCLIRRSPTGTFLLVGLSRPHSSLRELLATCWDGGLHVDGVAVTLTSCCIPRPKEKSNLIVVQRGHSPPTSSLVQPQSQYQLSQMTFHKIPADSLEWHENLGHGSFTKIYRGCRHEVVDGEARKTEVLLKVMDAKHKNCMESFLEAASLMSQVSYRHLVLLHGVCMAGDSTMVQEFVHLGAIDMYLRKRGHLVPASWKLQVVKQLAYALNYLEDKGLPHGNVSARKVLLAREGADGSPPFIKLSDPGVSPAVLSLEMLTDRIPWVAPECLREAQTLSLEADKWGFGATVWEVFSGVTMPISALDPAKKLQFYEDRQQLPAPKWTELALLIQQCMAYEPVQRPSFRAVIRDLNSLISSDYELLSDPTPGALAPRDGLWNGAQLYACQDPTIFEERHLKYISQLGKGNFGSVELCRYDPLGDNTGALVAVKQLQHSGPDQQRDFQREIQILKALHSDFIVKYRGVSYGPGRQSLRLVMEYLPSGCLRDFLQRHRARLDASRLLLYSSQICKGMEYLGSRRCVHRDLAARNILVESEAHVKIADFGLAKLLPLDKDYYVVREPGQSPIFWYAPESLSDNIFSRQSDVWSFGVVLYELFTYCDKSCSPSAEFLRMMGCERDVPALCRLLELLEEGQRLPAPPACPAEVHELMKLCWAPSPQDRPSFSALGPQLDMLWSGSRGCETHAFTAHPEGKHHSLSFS
The subject of series [19] is Mus musculus. Put plainly: Toxicity in nude mouse assessed as weight loss at 50 mg/kg, po administered for 35 days. The series is classed as organism-based. Further details: dose 50 mg/kg, route oral. The settings on record: in vivo, 840 h. The essentials:
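Male NCr nude mice bearing s.c. PC-3 tumors, dosed once daily by oral gavage in 0.5% methylcellulose/0.1% Tween 80 vehicle, 10 μL/g, for 35 days; body weight recorded weekly.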

Sequence of 3-phosphoinositide-dependent protein kinase 1 (Homo sapiens) (O15530 whole entry, looked up): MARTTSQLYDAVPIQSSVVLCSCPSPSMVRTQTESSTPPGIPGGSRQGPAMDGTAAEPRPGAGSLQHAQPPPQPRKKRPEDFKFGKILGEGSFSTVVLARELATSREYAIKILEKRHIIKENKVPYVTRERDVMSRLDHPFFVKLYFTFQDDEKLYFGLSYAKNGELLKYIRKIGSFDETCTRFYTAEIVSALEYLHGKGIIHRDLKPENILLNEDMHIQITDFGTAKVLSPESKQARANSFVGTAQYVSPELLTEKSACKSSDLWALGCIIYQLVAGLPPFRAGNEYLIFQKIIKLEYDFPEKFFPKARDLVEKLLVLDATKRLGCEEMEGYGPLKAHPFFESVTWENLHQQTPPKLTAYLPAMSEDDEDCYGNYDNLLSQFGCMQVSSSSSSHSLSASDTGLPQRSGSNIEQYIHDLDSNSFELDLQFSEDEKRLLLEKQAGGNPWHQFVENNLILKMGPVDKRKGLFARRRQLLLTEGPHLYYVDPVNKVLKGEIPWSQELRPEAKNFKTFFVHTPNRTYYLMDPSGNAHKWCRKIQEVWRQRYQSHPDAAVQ
Sequence of Proto-oncogene tyrosine-protein kinase Src (Homo sapiens) (P12931 2-536 limits assumed): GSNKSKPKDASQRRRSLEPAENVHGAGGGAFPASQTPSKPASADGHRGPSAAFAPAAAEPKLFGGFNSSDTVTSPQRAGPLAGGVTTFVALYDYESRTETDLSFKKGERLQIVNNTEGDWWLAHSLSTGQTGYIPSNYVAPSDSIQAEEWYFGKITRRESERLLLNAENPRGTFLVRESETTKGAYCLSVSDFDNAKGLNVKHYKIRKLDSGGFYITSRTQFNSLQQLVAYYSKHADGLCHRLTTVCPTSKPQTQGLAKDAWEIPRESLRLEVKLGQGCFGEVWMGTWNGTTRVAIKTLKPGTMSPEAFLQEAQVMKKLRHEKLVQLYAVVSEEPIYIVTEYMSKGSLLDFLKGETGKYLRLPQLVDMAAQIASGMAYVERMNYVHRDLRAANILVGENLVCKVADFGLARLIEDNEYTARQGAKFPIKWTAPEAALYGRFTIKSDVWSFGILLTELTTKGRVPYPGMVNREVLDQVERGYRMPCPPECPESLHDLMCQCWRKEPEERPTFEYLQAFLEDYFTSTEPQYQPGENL
Sequence of Cyclin-dependent kinase 1/cyclin B1 (Homo sapiens) (P06493 whole entry, looked up): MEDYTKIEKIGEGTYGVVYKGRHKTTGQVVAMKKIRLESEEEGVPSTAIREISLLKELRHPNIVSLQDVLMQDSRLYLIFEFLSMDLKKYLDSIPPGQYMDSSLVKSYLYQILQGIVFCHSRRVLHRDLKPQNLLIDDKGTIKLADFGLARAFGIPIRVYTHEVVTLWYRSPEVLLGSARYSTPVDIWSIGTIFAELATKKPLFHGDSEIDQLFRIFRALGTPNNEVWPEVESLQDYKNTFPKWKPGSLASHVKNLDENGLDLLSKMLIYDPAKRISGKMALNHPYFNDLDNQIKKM
Sequence of Cyclin-dependent kinase 1/cyclin B1 (Homo sapiens) (P14635 whole entry, looked up): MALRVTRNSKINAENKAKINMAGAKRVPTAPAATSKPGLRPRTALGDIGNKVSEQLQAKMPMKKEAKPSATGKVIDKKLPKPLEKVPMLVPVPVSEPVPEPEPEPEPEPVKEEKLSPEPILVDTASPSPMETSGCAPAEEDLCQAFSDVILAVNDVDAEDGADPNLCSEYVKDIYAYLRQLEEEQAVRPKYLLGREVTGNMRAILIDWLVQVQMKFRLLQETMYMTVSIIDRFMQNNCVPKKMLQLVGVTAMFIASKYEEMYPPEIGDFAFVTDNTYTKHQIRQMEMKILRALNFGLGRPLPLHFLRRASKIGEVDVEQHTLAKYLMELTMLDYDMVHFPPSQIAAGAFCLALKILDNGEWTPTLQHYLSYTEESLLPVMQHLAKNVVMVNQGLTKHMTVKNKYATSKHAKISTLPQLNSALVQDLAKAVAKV

With `CNC(=O)CCc1cc(-c2ccc(-c3ccc(C(F)(F)F)cc3)cc2)n(-c2ccc(N3CCNCC3)cc2)n1`, the outcome in the series on Mus musculus [1], in the series on PC-3 [9] and in the series with PC-3 [11] was inactive. Moreover, the Activity entry with PC-3 [2] was “Dose-dependent effect”; in the series on PC-3 [3], “Dose-dependent effect”; in series [4], 73%; in series [5], 91%; in series [8] it was 94%; in the series with PC-3 [14], 11.6%. The Activity result in the series on PC-3 [15] is “Dose-dependent effect”; with PC-3 [16], 19.1%; in [18] it was 128%; in the series on Mus musculus [19], “Non-toxic”. Further, in series [6], the inhibition result was “Dose-dependent effect”. For the same compound, the values for the IC50 on Scaffold protein ILK, with MCF7 and with PC-3 [13] were 0.6 µM, 2.5 µM and 2 µM, respectively. In addition, the inhibition result (in series [7]; with PC-3 [10]) was “inactive” throughout. Besides, the inhibition entry in [12] and in series [17] was “Active” throughout.
